Assay results taken from ChEMBL document CHEMBL4359813, “Synthesis and antimycobacterial activity of imidazo[1,2-b][1,2,4,5]tetrazines” (2019).
Calls of active or inactive are those of the source. The rule behind the calls is not given here.

How the values were obtained:
[1] = tested on: Mycolicibacterium smegmatis MC2 155; experiment: Inhibition of STPK in Mycobacterium smegmatis MC2 155 expressing aminoglycoside phophotransferase-8 assessed as growth inhibition at 350 microg/disk after 18 hrs by paper disk method
[2] = tested on: Mycolicibacterium smegmatis; experiment: Antimycobacterial activity against Mycobacterium smegmatis atR1 assessed as decrease in drug resistance development at 5 ug/disc after 2 to 3 days by paper disc method; assay type: functional, organism-based
Method in brief: (§1)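 Mutant M. smegmatis strains were grown in Middlebrook 7H9/OADC/Tween/glycerol to OD600 1.2. Cultures were diluted 1:9:10 (culture:water:M290) and overlaid on M290 agar. Commercial or impregnated paper discs were applied and plates incubated 2–3 days at 37 °C. Inhibition halos were measured to 1 mm, run in triplicate, mean ± SD.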

[3] = tested on: Mycolicibacterium smegmatis; experiment: Antimycobacterial activity against Mycobacterium smegmatis atR2 assessed as decrease in drug resistance development at 5 ug/disc after 2 to 3 days by paper disc method; assay type: functional, organism-based; method in brief: as §1
[4] = tested on: Mycolicibacterium smegmatis; experiment: Antimycobacterial activity against Mycobacterium smegmatis atR11 assessed as decrease in drug resistance development at 5 ug/disc after 2 to 3 days by paper disc method; assay type: functional, organism-based; method in brief: as §1
[5] = tested on: Mycolicibacterium smegmatis; experiment: Antimycobacterial activity against Mycobacterium smegmatis atR8 assessed as decrease in drug resistance development at 5 ug/disc after 2 to 3 days by paper disc method; assay type: functional, organism-based
Method in brief: (§2)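 Drug-resistant M. smegmatis mc2 155 mutants, isolated on M290 agar with 3.5-4× MIC of compound and resistance re-confirmed, grown in Middlebrook 7H9 (OADC, 0.1% Tween-80, 0.4% glycerol) to OD600 1.2. Diluted 1:9:10 culture:water:M290 and poured as top layer on M290 agar. Impregnated paper discs applied; 37 °C for 2–3 days. Halos measured to nearest 1 mm; triplicates, mean ± SD versus control strain.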

[6] = tested on: Mycolicibacterium smegmatis; experiment: Antimycobacterial activity against Mycobacterium smegmatis atR10 assessed as decrease in drug resistance development at 5 ug/disc after 2 to 3 days by paper disc method; assay type: functional, organism-based; method in brief: as §1
[7] = tested on: Mycolicibacterium smegmatis; experiment: Antimycobacterial activity against Mycobacterium smegmatis atR14 assessed as decrease in drug resistance development at 5 ug/disc after 2 to 3 days by paper disc method; assay type: functional, organism-based; method in brief: as §1
[8] = tested on: Mycolicibacterium smegmatis; experiment: Antimycobacterial activity against Mycobacterium smegmatis atR17 assessed as decrease in drug resistance development at 5 ug/disc after 2 to 3 days by paper disc method; assay type: functional, organism-based; method in brief: as §1
[9] = tested on: Mycolicibacterium smegmatis; experiment: Antimycobacterial activity against Mycobacterium smegmatis atR19 assessed as decrease in drug resistance development at 5 ug/disc after 2 to 3 days by paper disc method; assay type: functional, organism-based; method in brief: as §1
[10] = tested on: Mycolicibacterium smegmatis; experiment: Antimycobacterial activity against Mycobacterium smegmatis atR33 assessed as decrease in drug resistance development at 5 ug/disc after 2 to 3 days by paper disc method; assay type: functional, organism-based; method in brief: as §2
[11] = tested on: Mycolicibacterium smegmatis; experiment: Antimycobacterial activity against Mycobacterium smegmatis atR37 assessed as decrease in drug resistance development at 5 ug/disc after 2 to 3 days by paper disc method; assay type: functional, organism-based; method in brief: as §2
[12] = tested on: Mycolicibacterium smegmatis; experiment: Antimycobacterial activity against Mycobacterium smegmatis atR40 assessed as decrease in drug resistance development at 5 ug/disc after 2 to 3 days by paper disc method; assay type: functional, organism-based; method in brief: as §2
[13] = tested on: Mycolicibacterium smegmatis; experiment: Antimycobacterial activity against Mycobacterium smegmatis atR8 assessed as decrease in drug resistance development at 15 ug/disc after 2 to 3 days by paper disc method; assay type: functional, organism-based; method in brief: as §2
[14] = tested on: Mycolicibacterium smegmatis; experiment: Antimycobacterial activity against Mycobacterium smegmatis atR9 assessed as decrease in drug resistance development at 15 ug/disc after 2 to 3 days by paper disc method; assay type: functional, organism-based; method in brief: as §2
[15] = tested on: Mycolicibacterium smegmatis; experiment: Antimycobacterial activity against Mycobacterium smegmatis atR14 assessed as decrease in drug resistance development at 15 ug/disc after 2 to 3 days by paper disc method; assay type: functional, organism-based; method in brief: as §1
[16] = tested on: Mycolicibacterium smegmatis; experiment: Antimycobacterial activity against Mycobacterium smegmatis atR1 assessed as decrease in drug resistance development at 15 ug/disc after 2 to 3 days by paper disc method; assay type: functional, organism-based; method in brief: as §1
[17] = tested on: Mycolicibacterium smegmatis; experiment: Antimycobacterial activity against Mycobacterium smegmatis atR2 assessed as decrease in drug resistance development at 15 ug/disc after 2 to 3 days by paper disc method; assay type: functional, organism-based; method in brief: as §1
[18] = tested on: Mycolicibacterium smegmatis; experiment: Antimycobacterial activity against Mycobacterium smegmatis atR11 assessed as decrease in drug resistance development at 15 ug/disc after 2 to 3 days by paper disc method; assay type: functional, organism-based; method in brief: as §1

| SMILES | inhibition zone (IZ) [1] [mm] | Activity [2] | Activity [3] | Activity [4] | Activity [5] | Activity [6] | Activity [7] | Activity [8] | Activity [9] | Activity [10] | Activity [11] | Activity [12] | Activity [13] | Activity [14] | Activity [15] | Activity [16] | Activity [17] | Activity [18] |
| --- | --- | --- | --- | --- | --- | --- | --- | --- | --- | --- | --- | --- | --- | --- | --- | --- | --- | --- |
| NC[C@H]1O[C@H](O[C@H]2[C@H](O)[C@@H](O[C@H]3O[C@H](CO)[C@@H](O)[C@H](N)[C@H]3O)[C@H](N)C[C@@H]2N)[C@H](O)[C@@H](O)[C@@H]1O | 9.3 | Active | Active | Active | Active | Active | Active | Active | Active | Active | Active | Active | – | – | – | – | – | – |
| CC[C@H]1OC(=O)[C@H](C)[C@@H](O[C@H]2C[C@@](C)(OC)[C@@H](O)[C@H](C)O2)[C@H](C)[C@@H](O[C@@H]2O[C@H](C)C[C@H](N(C)C)[C@H]2O)[C@](C)(O)C[C@@H](C)C(=O)[C@H](C)[C@@H](O)[C@]1(C)O | – | – | – | – | – | – | – | – | – | – | – | – | inactive | inactive | inactive | inactive | inactive | inactive |
